Assay results from different studies.
Each line is one published result; the experiments were not run side by side.
Target: Platelet-derived growth factor receptor alpha (PDGFRA, Homo sapiens, UniProt P16234)

SMILES | observed | technique | concentration | remaining binding
O=C(c1ccc(Nc2ncc(Cl)c(-c3cc4ccccc4s3)n2)cc1)N1CCC(N2CCCC2)CC1 | binding | competition with immobilised ligand | 1 µM | 35%
CCOCCn1cc(C(=O)Nc2ccc(-n3nc(-c4cccnc4)cc3C(F)(F)F)cn2)ccc1=O | cell-free assay | competition with immobilised ligand | 1 µM | 68%
CN(C)c1nccc(-c2cnc3ncccn23)n1 | binding |  | 1 µM | 78%
FC(F)(F)Oc1cccc(-c2cnc3ccc(-c4ccncc4)nn23)c1 | cell-free assay | competition with immobilised ligand | 5 µM | 22%
N[C@@H]1CCN(c2nccc(-c3cnn4ncccc34)n2)C1 | binding |  | 1 µM | 100%
COc1cnc(Nc2cccc(S(N)(=O)=O)c2)nc1N1CCN(c2ccccc2)CC1 | binding | competition with immobilised ligand | 1 µM | 85%
CN(C)c1ncc(F)c(-c2cnn3ncccc23)n1 | binding |  | 1 µM | 67%
c1cncc(-c2cccc(Nc3nccc(NC4CCCCC4)n3)c2)c1 | binding | competition with immobilised ligand | 10 µM | 11%
C[C@@H]1CCN(c2nccc(-c3cnn4ncccc34)n2)C1 | binding |  | 1 µM | 81%
COc1ccc2c(O[C@@H]3C[C@H]4C(=O)N[C@]5(C(=O)O)CC5/C=C\CCCCC[C@H](NC(=O)OC5CCCC5)C(=O)N4C3)cc(-c3csc(NC(=O)C(C)C)n3)nc2c1C (stereo partly shown) | cell-free assay | competition with immobilised ligand | 1 µM | 84%
O=C(Nc1c[nH]nc1C(=O)NC1CCNCC1)c1cc(F)cc(F)c1 | binding | competition with immobilised ligand | 1 µM | 83%
CCS(=O)(=O)c1cc2cc(C[C@@](O)(CC(C)(C)c3ccc(F)cc3C(N)=O)C(F)(F)F)[nH]c2cn1 | cell-free assay | competition with immobilised ligand | 1 µM | 99%
O=C(NCCCN1CCOCC1)c1ccc(Nc2ncc(Cl)c(-c3ccc(Cl)s3)n2)cc1 | binding | competition with immobilised ligand | 1 µM | 10%
COc1cc(-c2cn(C3CCc4ccccc4N(CC(F)(F)F)C3=O)nn2)ccc1-n1ccc(C)n1 (stereo not shown) | cell-free assay | competition with immobilised ligand | 1 µM | 88%
N#Cc1ccccc1CSc1nnc2c(n1)[nH]c1ccccc12 | binding | competition with immobilised ligand | 10 µM | 94%
O=C(c1ccc(Nc2nccc(-c3cc4ccccc4s3)n2)cc1)N1CCC(N2CCCC2)CC1 | binding | competition with immobilised ligand | 1 µM | 52%
C[C@@H]1CN(c2ccc3ncc(-c4ccc5[nH]nc(C6CC6)c5c4)n3n2)C[C@H](C)O1 | binding | competition with immobilised ligand | 50 nM | 81%
CS(=O)(=O)c1cc(C2(NC(=O)c3cncc4c3cnn4-c3ccc(F)cc3)CC2)ccn1 | cell-free assay | competition with immobilised ligand | 1 µM | 90%
COc1ccnn2ncc(-c3ccnc(N(C)C)n3)c12 | binding |  | 1 µM | 74%
C[C@H](c1cccc(C#N)c1)n1cc(Cl)cc(C(N)=O)c1=N | cell-free assay | competition with immobilised ligand | 1 µM | 94%
CC(C)(C)c1ccc(-c2nc(CBr)nn2-c2cccc(O)c2)cc1 | cell-free assay | competition with immobilised ligand | 10 µM | 83%
CN(c1nccc(-c2cnn3ncccc23)n1)C1CC1 | binding |  | 1 µM | 100%
CC(C)(O)c1cncc(-c2nc3ccc(F)cc3n2C2CC2)c1 | cell-free assay | competition with immobilised ligand | 1 µM | 100%
CC1CCCN1c1nccc(-c2cnn3ncccc23)n1 (stereo not shown) | binding |  | 1 µM | 94%
Cc1cc(C)c(-n2ccn3nc(-c4cccnc4)cc23)cc1NC(=O)c1cc(C#N)cc(S(F)(F)(F)(F)F)c1 | cell-free assay | competition with immobilised ligand | 0.1 µM | 67.4%
